How the values were obtained:
[1] = target: Protein kinase C beta type (Homo sapiens) (UniProt P05771); assay: Inhibition of human recombinant PKCb at 500 nM related to control ULK1
[2] = target: TRAF2 and NCK-interacting protein kinase (Homo sapiens) (UniProt Q9UKE5); assay: Inhibition of human recombinant TNIK at 500 nM related to control ULK1
[3] = target: Serine/threonine-protein kinase PRP4 homolog (Homo sapiens) (UniProt Q13523); assay: Inhibition of human recombinant PRP4 at 500 nM in presence of ATP by radiometric assay relative to control
Chain of Serine/threonine-protein kinase PRP4 homolog (Homo sapiens) (Q13523 whole entry): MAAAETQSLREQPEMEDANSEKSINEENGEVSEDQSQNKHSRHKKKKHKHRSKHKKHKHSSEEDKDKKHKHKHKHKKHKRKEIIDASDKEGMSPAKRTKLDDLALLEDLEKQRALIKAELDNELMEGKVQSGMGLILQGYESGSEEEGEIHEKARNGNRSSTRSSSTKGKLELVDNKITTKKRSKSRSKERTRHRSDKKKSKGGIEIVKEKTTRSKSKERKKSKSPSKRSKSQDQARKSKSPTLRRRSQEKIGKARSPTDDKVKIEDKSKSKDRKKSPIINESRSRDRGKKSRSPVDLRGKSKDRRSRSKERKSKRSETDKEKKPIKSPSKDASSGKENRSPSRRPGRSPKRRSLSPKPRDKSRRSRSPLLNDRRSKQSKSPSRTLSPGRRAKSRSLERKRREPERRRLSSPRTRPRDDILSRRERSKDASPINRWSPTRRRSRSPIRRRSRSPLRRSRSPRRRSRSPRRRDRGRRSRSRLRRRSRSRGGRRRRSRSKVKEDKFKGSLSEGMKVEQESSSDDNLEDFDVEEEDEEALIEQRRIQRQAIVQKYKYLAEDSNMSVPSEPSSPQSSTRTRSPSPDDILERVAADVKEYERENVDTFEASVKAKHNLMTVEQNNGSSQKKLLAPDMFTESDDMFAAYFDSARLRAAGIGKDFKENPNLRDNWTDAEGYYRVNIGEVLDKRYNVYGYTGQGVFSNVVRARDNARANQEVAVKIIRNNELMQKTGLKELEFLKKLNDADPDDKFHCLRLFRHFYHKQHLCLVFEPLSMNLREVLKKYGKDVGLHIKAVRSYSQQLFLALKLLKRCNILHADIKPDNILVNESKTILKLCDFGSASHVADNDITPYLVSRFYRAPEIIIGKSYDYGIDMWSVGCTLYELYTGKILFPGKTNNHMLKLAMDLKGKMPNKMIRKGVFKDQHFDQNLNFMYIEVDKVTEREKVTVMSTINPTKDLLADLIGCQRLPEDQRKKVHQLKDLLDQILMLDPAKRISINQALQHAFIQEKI

[4] = target: Serine/threonine-protein kinase ATR (Homo sapiens) (UniProt Q13535); assay: Inhibition of human recombinant ATR at 500 nM in presence of ATP by radiometric assay relative to control
In short: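 Panel of 327 recombinant human kinases, each assayed in vitro by radiometric activity assay in duplicate at a single inhibitor concentration per compound, chosen with reference to its ULK1 inhibition. Activity remaining was expressed as percent of vehicle control, and percent inhibition was calculated as 100 minus percent activity remaining.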

[5] = target: Fibroblast growth factor receptor 1 (Homo sapiens) (UniProt P11362); assay: Inhibition of human recombinant FGFR1 at 500 nM in presence of ATP by radiometric assay relative to control
[6] = target: Serine/threonine-protein kinase PLK1 (Homo sapiens) (UniProt P53350); assay: Inhibition of human recombinant PLK1 at 500 nM in presence of ATP by radiometric assay relative to control
[7] = target: Calcium/calmodulin-dependent protein kinase type II subunit alpha (Homo sapiens) (UniProt Q9UQM7); assay: Inhibition of human recombinant CaMK2a at 500 nM related to control ULK1
Chain of Calcium/calmodulin-dependent protein kinase type II subunit alpha (Homo sapiens) (Q9UQM7 whole entry): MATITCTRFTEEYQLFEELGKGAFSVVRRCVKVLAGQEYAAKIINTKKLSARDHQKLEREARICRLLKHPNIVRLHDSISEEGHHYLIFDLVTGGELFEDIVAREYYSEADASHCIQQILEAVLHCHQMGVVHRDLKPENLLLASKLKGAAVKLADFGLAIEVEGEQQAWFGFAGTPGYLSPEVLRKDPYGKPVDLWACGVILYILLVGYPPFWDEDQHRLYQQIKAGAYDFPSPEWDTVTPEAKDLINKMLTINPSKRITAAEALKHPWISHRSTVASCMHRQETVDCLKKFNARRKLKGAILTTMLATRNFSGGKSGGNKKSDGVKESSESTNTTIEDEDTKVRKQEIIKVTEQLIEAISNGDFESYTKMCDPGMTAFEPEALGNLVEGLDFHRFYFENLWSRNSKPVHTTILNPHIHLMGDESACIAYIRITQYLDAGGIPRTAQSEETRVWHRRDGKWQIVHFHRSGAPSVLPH

[8] = target: 3-phosphoinositide-dependent protein kinase 1 (Homo sapiens) (UniProt O15530); assay: Inhibition of human recombinant PDK1 at 500 nM related to control ULK1
[9] = target: T1, Muscle, skeletal receptor tyrosine-protein kinase (Homo sapiens) (UniProt O15146); assay: Inhibition of human recombinant MUSK at 15 nM in presence of ATP by radiometric assay relative to control
T1 sequence (whole entry): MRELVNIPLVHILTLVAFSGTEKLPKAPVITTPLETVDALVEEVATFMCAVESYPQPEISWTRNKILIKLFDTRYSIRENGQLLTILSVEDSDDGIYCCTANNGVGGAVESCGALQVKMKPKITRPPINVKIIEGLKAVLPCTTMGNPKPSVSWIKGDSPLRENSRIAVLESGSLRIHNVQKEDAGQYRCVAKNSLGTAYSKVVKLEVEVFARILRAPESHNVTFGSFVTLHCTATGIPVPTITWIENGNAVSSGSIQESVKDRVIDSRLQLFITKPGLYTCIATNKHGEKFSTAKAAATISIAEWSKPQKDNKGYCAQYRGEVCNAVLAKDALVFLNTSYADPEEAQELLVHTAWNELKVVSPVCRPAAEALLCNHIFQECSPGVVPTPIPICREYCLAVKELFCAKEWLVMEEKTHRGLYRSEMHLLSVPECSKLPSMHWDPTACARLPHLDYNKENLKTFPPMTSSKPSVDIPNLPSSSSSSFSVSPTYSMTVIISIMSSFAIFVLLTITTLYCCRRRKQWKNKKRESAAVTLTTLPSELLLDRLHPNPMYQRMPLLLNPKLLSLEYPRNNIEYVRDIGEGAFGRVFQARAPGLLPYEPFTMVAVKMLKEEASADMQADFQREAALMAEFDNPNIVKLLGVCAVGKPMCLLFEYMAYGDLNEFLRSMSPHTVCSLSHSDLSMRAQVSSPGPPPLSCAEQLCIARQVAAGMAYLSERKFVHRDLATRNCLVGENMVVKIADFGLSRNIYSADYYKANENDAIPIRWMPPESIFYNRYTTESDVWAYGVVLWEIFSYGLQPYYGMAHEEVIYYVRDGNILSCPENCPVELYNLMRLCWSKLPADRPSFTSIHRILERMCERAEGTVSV

[10] = target: Protein kinase C gamma type (Homo sapiens) (UniProt P05129); assay: Inhibition of human recombinant PKCg at 40 nM related to control ULK1
[11] = target: T2, Myotonin-protein kinase (Homo sapiens) (UniProt Q09013); assay: Inhibition of human recombinant DMPK1 at 40 nM in presence of ATP by radiometric assay relative to control
T2 sequence (whole entry): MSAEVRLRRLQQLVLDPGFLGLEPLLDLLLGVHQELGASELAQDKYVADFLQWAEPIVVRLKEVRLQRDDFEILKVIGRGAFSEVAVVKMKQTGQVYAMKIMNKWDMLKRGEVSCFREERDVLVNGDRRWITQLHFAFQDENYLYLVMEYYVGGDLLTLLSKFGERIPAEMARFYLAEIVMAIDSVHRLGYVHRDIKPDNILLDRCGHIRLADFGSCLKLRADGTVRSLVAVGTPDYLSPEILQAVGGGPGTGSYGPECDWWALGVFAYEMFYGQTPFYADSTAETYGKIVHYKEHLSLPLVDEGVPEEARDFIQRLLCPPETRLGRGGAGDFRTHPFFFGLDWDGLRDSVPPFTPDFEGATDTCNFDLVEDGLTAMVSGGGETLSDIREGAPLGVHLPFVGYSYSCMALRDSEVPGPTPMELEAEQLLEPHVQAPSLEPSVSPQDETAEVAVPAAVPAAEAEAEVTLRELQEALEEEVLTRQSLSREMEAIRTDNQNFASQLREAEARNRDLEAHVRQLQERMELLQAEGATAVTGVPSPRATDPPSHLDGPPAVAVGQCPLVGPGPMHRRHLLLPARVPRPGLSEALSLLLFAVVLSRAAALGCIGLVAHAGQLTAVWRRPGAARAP

[12] = target: Calcium/calmodulin-dependent protein kinase type II subunit beta (Homo sapiens) (UniProt Q13554); assay: Inhibition of human recombinant CaMK2b at 40 nM related to control ULK1
[13] = target: Mitogen-activated protein kinase kinase kinase kinase 1 (Homo sapiens) (UniProt Q92918); assay: Inhibition of human recombinant HPK1 at 40 nM in presence of ATP by radiometric assay relative to control
Chain of Mitogen-activated protein kinase kinase kinase kinase 1 (Homo sapiens) (Q92918 whole entry, looked up): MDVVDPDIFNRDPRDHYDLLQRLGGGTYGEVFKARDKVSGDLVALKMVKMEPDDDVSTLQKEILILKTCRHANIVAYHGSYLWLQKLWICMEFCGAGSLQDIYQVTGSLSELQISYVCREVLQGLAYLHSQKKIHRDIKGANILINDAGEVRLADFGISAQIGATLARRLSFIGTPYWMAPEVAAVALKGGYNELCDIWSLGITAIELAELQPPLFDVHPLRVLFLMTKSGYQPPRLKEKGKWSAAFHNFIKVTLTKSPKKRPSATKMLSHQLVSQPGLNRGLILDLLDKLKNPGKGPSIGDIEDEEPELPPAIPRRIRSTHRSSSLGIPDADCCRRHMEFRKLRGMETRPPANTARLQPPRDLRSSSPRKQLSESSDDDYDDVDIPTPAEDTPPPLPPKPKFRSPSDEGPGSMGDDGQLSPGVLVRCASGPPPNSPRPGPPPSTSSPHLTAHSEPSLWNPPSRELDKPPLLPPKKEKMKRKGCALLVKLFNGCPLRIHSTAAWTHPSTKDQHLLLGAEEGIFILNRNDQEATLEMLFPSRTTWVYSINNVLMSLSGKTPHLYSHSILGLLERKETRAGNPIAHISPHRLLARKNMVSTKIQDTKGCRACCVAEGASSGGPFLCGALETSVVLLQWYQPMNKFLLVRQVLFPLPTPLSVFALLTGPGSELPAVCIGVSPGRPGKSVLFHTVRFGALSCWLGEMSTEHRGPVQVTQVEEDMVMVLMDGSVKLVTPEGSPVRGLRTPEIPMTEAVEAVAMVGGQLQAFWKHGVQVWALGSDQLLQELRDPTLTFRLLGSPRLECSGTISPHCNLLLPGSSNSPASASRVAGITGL

[14] = target: Serine/threonine-protein kinase MARK1 (Homo sapiens) (UniProt Q9P0L2); assay: Inhibition of human recombinant MARK1 at 40 nM in presence of ATP by radiometric assay relative to control
Chain of Serine/threonine-protein kinase MARK1 (Homo sapiens) (Q9P0L2 whole entry, looked up): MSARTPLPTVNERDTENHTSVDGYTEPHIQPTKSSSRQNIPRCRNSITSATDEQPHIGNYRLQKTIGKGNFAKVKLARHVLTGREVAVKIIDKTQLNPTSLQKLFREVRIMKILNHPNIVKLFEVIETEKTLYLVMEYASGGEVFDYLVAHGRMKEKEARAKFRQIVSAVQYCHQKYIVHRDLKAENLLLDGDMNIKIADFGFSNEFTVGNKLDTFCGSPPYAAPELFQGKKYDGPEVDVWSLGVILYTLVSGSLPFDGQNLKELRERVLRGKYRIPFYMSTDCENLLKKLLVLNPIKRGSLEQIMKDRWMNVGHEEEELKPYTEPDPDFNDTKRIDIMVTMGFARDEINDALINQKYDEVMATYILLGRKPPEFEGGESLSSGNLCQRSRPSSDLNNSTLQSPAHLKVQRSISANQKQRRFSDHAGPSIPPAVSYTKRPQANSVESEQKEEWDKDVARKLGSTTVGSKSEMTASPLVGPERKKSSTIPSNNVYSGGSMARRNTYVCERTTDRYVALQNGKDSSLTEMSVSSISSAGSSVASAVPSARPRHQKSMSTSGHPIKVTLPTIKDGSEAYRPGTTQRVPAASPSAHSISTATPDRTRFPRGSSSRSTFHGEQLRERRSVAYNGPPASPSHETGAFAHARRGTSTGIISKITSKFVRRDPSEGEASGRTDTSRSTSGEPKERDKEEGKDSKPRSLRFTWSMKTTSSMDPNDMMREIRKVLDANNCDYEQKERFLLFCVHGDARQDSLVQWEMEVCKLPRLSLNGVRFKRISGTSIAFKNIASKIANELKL

[15] = target: Serine/threonine-protein kinase SIK2 (Homo sapiens) (UniProt Q9H0K1); assay: Inhibition of human recombinant QIK at 40 nM related to control ULK1
[16] = target: MAP kinase-activated protein kinase 3 (Homo sapiens) (UniProt Q16644); assay: Inhibition of human recombinant MAPKAPK3 at 40 nM in presence of ATP by radiometric assay relative to control
Chain of MAP kinase-activated protein kinase 3 (Homo sapiens) (Q16644 whole entry, looked up): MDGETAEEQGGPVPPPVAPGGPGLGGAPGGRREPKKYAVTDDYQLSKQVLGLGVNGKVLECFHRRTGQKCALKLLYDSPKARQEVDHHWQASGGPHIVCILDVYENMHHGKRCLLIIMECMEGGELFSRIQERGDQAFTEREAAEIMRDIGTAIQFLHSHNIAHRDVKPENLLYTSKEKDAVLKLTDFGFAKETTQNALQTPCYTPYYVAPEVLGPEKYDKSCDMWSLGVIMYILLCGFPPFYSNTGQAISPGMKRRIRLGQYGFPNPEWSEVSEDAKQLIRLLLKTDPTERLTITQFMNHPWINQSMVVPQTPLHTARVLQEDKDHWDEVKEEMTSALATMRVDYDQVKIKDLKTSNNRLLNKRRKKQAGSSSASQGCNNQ

Chain of TRAF2 and NCK-interacting protein kinase (Homo sapiens) (Q9UKE5 whole entry, looked up): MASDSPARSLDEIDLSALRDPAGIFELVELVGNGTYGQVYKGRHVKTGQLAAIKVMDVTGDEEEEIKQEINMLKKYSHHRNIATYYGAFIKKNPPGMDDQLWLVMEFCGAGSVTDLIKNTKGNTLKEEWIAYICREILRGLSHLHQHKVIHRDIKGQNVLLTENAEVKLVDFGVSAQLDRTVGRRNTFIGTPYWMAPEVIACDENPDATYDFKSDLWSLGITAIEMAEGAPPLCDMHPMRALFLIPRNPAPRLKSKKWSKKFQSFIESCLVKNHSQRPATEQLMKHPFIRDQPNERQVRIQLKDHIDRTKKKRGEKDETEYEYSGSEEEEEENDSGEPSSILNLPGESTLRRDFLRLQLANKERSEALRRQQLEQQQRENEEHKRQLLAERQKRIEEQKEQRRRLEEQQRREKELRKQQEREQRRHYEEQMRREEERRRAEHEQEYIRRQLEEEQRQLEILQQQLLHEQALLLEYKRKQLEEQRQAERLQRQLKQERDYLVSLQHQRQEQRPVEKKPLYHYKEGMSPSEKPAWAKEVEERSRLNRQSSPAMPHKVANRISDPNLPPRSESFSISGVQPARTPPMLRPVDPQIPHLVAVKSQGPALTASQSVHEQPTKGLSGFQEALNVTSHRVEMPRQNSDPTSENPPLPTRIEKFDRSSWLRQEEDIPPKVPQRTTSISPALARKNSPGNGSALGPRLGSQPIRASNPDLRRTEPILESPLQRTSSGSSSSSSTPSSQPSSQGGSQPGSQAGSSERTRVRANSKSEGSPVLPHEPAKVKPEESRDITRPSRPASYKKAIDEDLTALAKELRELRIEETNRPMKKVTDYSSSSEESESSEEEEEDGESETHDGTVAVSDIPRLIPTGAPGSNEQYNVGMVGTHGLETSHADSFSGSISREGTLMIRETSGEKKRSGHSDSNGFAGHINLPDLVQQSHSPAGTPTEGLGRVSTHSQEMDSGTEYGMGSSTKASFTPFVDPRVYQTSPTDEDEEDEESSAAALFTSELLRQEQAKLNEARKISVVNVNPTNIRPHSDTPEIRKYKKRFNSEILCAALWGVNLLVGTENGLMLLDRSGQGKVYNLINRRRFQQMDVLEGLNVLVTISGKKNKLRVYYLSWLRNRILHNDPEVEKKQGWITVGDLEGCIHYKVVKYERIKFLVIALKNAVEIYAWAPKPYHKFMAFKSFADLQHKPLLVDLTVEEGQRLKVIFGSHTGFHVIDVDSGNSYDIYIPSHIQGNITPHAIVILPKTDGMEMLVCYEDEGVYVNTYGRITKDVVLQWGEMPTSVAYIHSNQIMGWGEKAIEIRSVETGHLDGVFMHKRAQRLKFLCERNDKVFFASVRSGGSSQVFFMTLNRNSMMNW

SMILES: CNC(=O)c1ccccc1Oc1nc(Nc2cc(OC)c(OC)c(OC)c2)ncc1Br
- fold change (FC) [1]: 0.09
- fold change (FC) [2]: 0.05
- inhibition [3]: 2%
- inhibition [4]: 0%
- inhibition [5]: 35%
- inhibition [6]: 0%
- fold change (FC) [7]: 0
- fold change (FC) [8]: 0.05

SMILES: CC(C)[C@H](NC(=O)c1cc(-c2cnn3cc(-c4ccc(OCCN5CCCCC5)cc4)cnc23)cs1)C(F)(F)F
- inhibition [9]: 0%

SMILES: O=C(N[C@@H](C1CC1)C(F)(F)F)c1cc(-c2cnn3cc(-c4ccc(F)cc4)cnc23)cs1
- fold change (FC) [10]: 0
- inhibition [11]: 5%
- fold change (FC) [12]: 0
- inhibition [13]: 0%
- inhibition [14]: 29%
- fold change (FC) [15]: 0.74
- inhibition [16]: 0%

Reference: ChEMBL document CHEMBL5653631, “A Potent and Selective ULK1 Inhibitor Suppresses Autophagy and Sensitizes Cancer Cells to Nutrient Stress” (iScience, 2018)
